{
  "source": "PubChem BioAssay AID623983",
  "about": "(Vanderbilt High Throughput Screening Facility, 2012)",
  "molecular_target": "G protein-activated inward rectifier potassium channel 2 (Homo sapiens) + G protein-activated inward rectifier potassium channel 3 (Homo sapiens) (UniProt P48051+Q92806)",
  "sequence (P48051 whole entry, looked up)": "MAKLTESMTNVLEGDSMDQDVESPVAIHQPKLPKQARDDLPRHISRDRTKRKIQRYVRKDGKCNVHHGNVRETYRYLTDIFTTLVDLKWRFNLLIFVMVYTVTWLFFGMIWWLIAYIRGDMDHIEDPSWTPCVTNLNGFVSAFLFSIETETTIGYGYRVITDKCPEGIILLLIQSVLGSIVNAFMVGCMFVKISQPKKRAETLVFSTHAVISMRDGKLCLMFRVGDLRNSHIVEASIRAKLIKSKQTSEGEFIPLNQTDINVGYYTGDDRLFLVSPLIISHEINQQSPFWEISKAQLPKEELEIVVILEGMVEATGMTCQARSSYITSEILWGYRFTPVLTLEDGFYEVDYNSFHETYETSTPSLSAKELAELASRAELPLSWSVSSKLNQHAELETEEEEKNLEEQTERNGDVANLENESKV",
  "sequence (Q92806 whole entry, looked up)": "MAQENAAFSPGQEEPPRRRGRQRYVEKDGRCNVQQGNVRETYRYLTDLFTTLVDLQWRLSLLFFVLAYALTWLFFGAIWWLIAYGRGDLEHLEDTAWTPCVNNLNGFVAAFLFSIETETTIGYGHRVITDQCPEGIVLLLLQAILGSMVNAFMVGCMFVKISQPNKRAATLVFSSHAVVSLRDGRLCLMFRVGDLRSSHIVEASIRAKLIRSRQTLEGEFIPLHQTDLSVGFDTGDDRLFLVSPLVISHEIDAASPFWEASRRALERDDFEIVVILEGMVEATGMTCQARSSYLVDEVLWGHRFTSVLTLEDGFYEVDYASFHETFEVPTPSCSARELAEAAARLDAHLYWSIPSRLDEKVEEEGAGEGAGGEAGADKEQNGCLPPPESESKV",
  "assay": "GIRK2/3 channel activators, Tl+ flux, dose response, cell-based, HEK-293 hGIRK2/3, thallium flux, FluoZin-2, concentration-response (AID 623983)",
  "settings": "HEK-293 hGIRK2/3, thallium flux FluoZin-2 fluorescence; series mostly up to 30 µM",
  "method_in_brief": "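Assay system – stable hGIRK2/3 HEK-293 cell line · Probe or stimulus – Tl+ stimulus plus EC20 glutamate · Incubation – FluoZin-2 AM loading ~60 min room temperature, compound 4 min pre-thallium · Detection – thallium flux fluorescence with FluoZin-2, 1 Hz · Read-out – vehicle-subtracted F/F0 slope after thallium, % of 80 mM MPD · Benchmarks – 80 mM MPD reference and vehicle control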",
  "note": "Calls of active or inactive are those of the source. No rule for the calls is given here.",
  "data": [
    {"smiles": "Cc1cc(NC(=O)Nc2ccc(F)c(F)c2)n(-c2ccccc2)n1", "values": [
      {"measurement": "outcome", "result": "inactive"}
    ]}
  ]
}
